Usually ED50 stands for the midpoint of the dose-response relation.

The structures appear in SMILES notation.

Our source for the ED50, TPE and ST values is ChEMBL document CHEMBL1123481, “Structure-activity relationships of (arylalkyl)imidazole anticonvulsants: comparison of the (fluorenylalkyl)imidazoles with nafimidone and denzimol” (J Med Chem, 1986).

Assay [1] concerns Mus musculus. Kind of assay: Effective dose in mice by pentylenetetrazole assay (administered subcutaneously). Format: functional. The conditions noted are these: sc. The method, boiled down:
(§1)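 Test compound was given orally to mice. At its previously determined time of peak effect, pentylenetetrazole (110 mg/kg in water, 10 mL/kg) was injected sc into the neck skin fold. Mice were watched for 15 min for presence or absence of a clonic seizure. Where protection was bell-shaped, the value is the dose giving maximum protection.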

Assay [2] is filed under the species Mus musculus. Description: Compound was tested for time to peak anticonvulsant effect (TPE). In kind it is functional. The method, boiled down:
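Time to peak effect after oral dosing in 5% acacia/water was estimated by testing mice at 0.5, 1, 2, 3 and 4 h posttreatment in the MES and horizontal screen tests.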

The test system of assay [3] is Mus musculus. Kind of assay: Effective dose in mice by horizontal screen assay (administered orally); No effect at highest dose of 400 mg/kg. In kind it is functional, organism-based. The arrangement: dose 400 mg/kg. The method, boiled down:
(§2)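 Fasted, pre-trained male CF1 mice (20–25 g) were dosed orally across a range of doses, given as a suspension in 5% acacia/water. Each mouse was placed on a 13 cm square wire screen, and the screen was rotated 180°. The score was return to the top within 1 min. Time of peak effect was scanned at 0.5–4 h. Each compound was then retested at that time with at least 4 doses and 12 mice per dose.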

Assay [4] has as its system Mus musculus. Kind of assay: Effective dose in mice by horizontal screen assay (administered orally). Format: functional. The conditions noted are these: po. The gist of the method:
as §2

Assay [5] deals with Mus musculus. Description: Effective dose in mice by maximal electroshock assay, administered orally. Format: functional. The conditions noted are these: po. The gist of the method: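 Mice were dosed orally across a range of doses, given in 5% acacia/water. Time of peak effect was found by shocking at 0.5, 1, 2, 3 and 4 h. Corneal electroshock was 40 mA, 0.1 s, ac. Each compound was retested at peak time with at least four doses and 12 mice per dose. The ED50 for prevention of tonic-extensor convulsion was calculated by Litchfield–Wilcoxon; 95% confidence limits are given.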
In general terms: In the maximal electroshock model the usual endpoint is tonic extension of the hind limbs.

Assay [6] concerns Mus musculus. Kind of assay: Effective dose in mice by pentylenetetrazole assay (administered subcutaneously); No effect at highest dose of 400 mg/kg. Format: functional, organism-based. Also noted: dose 400 mg/kg. The gist of the method: as §1
Assay [7] is filed under the species Mus musculus. Description: Potentiation of hexobarbital-induced sleeping time in mice. In kind it is functional. The method, boiled down: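 Groups of 10 fasted mice received compound orally at 10 mg/kg in 5% acacia/water (10 mL/kg). At the compound's time of peak effect they were given hexobarbital 100 mg/kg ip, solubilized with stoichiometric NaOH. Sleeping time, measured as loss of righting reflex, was recorded to the nearest minute. Values are mean ± SEM.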

`O=C(OC(Cn1ccnc1)c1ccc2c(c1)Cc1ccccc1-2)c1ccccc1` (stereo unspecified): the ED50 in the assay on Mus musculus [1] is above 400 mg/kg; in the assay on Mus musculus [3] it was “No effect”. The molecule also registered a TPE in the assay listed under Mus musculus [2] of 1 h.

As to `c1ccc2c(c1)Cc1cc(C3(CCn4ccnc4)OCCO3)ccc1-2`, the ED50 with Mus musculus [1] was above 400 mg/kg; in the assay on Mus musculus [3], “No effect”. Also, in the assay listed under Mus musculus [2], the TPE stood at 1 h.

`Cc1nccn1CC(=O)c1ccc2c(c1)Cc1ccccc1-2` had an ED50 with Mus musculus [4] above 400 mg/kg. Further, the TPE in the assay listed under Mus musculus [2] turned out to be 1 h.

Consider `O=C(Cn1ccnc1)c1cccc2c1Cc1ccccc1-2`, for which the 50% effective dose (ED50) was above 100 mg/kg with Mus musculus [4], above 200 mg/kg in the assay with Mus musculus [1] and 19 mg/kg in the assay on Mus musculus [5]. Also, the TPE in the assay filed under Mus musculus [2] worked out at 2 h.

As to `CC1COC(Cn2ccnc2)(c2ccc3c(c2)Cc2ccccc2-3)O1` (stereo unspecified), the ED50 is above 400 mg/kg with Mus musculus [4] and above 200 mg/kg with Mus musculus [1]. The molecule further had a TPE in the assay listed under Mus musculus [2] of 2 h.

`CCc1nccn1CC(=O)c1ccc2c(c1)Cc1ccccc1-2`: the ED50 in the assay with Mus musculus [4] was above 400 mg/kg; in the assay on Mus musculus [1] it was above 400 mg/kg; with Mus musculus [5] it was 190 mg/kg. The same molecule had a TPE in the assay filed under Mus musculus [2] of 2 h.

With `c1ccc2c(c1)Cc1cc(C3(Cn4ccnc4)SCCS3)ccc1-2`, the ED50 in the assay with Mus musculus [4] and in the assay with Mus musculus [1] was above 400 mg/kg throughout. Moreover, the TPE in the assay filed under Mus musculus [2] turned out to be 2 h.

`O=C(Cn1ccnc1)c1ccc2c(c1)-c1ccccc1CC2`: the ED50 in the assay with Mus musculus [1] is above 400 mg/kg; with Mus musculus [5], 71 mg/kg; with Mus musculus [3], “No effect”. The TPE in the assay filed under Mus musculus [2] was found to be 1 h.

In the case of `Cc1ccc2c(c1)Cc1cc(C(=O)Cn3ccnc3)ccc1-2`, the ED50 entry in the assay with Mus musculus [6] and in the assay on Mus musculus [3] was “No effect” each time. For the same molecule, the TPE in the assay listed under Mus musculus [2] stood at 2 h.

As for `CC(C(=O)c1ccc2c(c1)Cc1ccccc1-2)n1ccnc1` (stereo unspecified), the ED50 was above 400 mg/kg with Mus musculus [4] and 260 mg/kg in the assay on Mus musculus [1]. Moreover, the ST in the assay filed under Mus musculus [7] stood at 103 min. Also, in the assay filed under Mus musculus [2], the TPE was determined as 1.5 h.

For the molecule `c1ccc2c(c1)Cc1cc(CCn3ccnc3)ccc1-2`, the ED50 in the assay on Mus musculus [4] was above 100 mg/kg; in the assay on Mus musculus [1], above 200 mg/kg; in the assay with Mus musculus [5] it was 17.8 mg/kg. This molecule also gave a TPE in the assay filed under Mus musculus [2] of 2 h.

Consider `Cc1cn(CC(=O)c2ccc3c(c2)Cc2ccccc2-3)cn1`, for which the ED50 in the assay with Mus musculus [4] is above 400 mg/kg; with Mus musculus [6] it was “No effect”. The same molecule had a TPE in the assay filed under Mus musculus [2] of 1 h.

As to `CC1(C)c2ccccc2-c2ccc(C(=O)Cn3ccnc3)cc21`, the ED50 in the assay on Mus musculus [4] and in the assay with Mus musculus [1] was above 400 mg/kg throughout. In the assay filed under Mus musculus [2], this molecule gave a TPE of 1 h.

`CCc1ccc2c(c1)Cc1cc(C(=O)Cn3ccnc3)ccc1-2.Cl`: the results for the ED50 with Mus musculus [1], with Mus musculus [5] and in the assay on Mus musculus [3] were above 400 mg/kg, 240 mg/kg and “No effect”, respectively. The TPE in the assay listed under Mus musculus [2] was determined as 1 h.

On to `c1ccc2c(c1)Cc1cc(C3(Cn4ccnc4)OCCCO3)ccc1-2`, for which the median effective dose (ED50) was above 400 mg/kg in the assay with Mus musculus [4] and “No effect” in the assay with Mus musculus [6]. In the assay listed under Mus musculus [2], this molecule had a TPE of 1 h.

Consider `O=C(Cn1ccnc1)c1cccc2c1-c1ccccc1C2`, for which the 50% effective dose (ED50) was above 400 mg/kg in the assay on Mus musculus [4] and 400 mg/kg with Mus musculus [1]. Besides, in the assay filed under Mus musculus [2], the TPE turned out to be 1 h.

`O=C(Cn1ccnc1)c1cc2ccccc2s1`: the results for the ED50 in the assay on Mus musculus [4], with Mus musculus [1] and in the assay with Mus musculus [5] were above 400 mg/kg, above 400 mg/kg and 86 mg/kg, respectively. The TPE in the assay filed under Mus musculus [2] came out at 1 h.

For the molecule `O=C(Cn1ccnc1)c1csc2ccccc12`, the median effective dose (ED50) with Mus musculus [1] was above 400 mg/kg; in the assay on Mus musculus [5], 59 mg/kg; in the assay with Mus musculus [3] it was “No effect”. The molecule also gave a TPE in the assay listed under Mus musculus [2] of 1 h.

With `c1ccc2cc(CCn3ccnc3)ccc2c1`, the ED50 in the assay on Mus musculus [4] was above 200 mg/kg; in the assay with Mus musculus [1], above 200 mg/kg; with Mus musculus [5] it was 51 mg/kg. The same molecule returned a TPE in the assay filed under Mus musculus [2] of 1 h.

For the molecule `CCC(C(=O)c1ccc2c(c1)Cc1ccccc1-2)n1ccnc1` (stereo unspecified), the ED50 is above 400 mg/kg with Mus musculus [1] and “No effect” in the assay with Mus musculus [3]. Moreover, the TPE in the assay filed under Mus musculus [2] was determined as 1 h.

On to `O=C(CCn1ccnc1)c1ccc2c(c1)Cc1ccccc1-2`, for which the ED50 in the assay with Mus musculus [4] is above 200 mg/kg; with Mus musculus [1], above 100 mg/kg. In addition, the TPE in the assay listed under Mus musculus [2] was found to be 1 h.
